From ChEMBL document CHEMBL2434859, “Targeting botulinum A cellular toxicity: a prodrug approach” (J Med Chem, 2013) come the findings set out here.

A short description of series [1]: Half life in PBS buffer at 10 to 100 uM by LC/MS analysis. It is filed as physicochemical. The procedure, abridged:
(§1)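 Compound at 10–100 μM (1% DMSO) was held in PBS pH 7.4 or neurobasal medium. Aliquots were taken at timed intervals; medium samples were quenched in cold acetonitrile. A deuterated internal standard (1 μM) was added, and samples were read by LC/MS (C8, SIM) against calibration curves. Half-life came from an exponential decay fit.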

Series [2] addresses Botulinum neurotoxin type A (Clostridium botulinum (strain Hall / ATCC 3502 / NCTC 13319 / Type A), UniProt P0DPI1). As to the kind of experiment: (§2) Inhibition of Clostridium botulinum A Hall BoNT LC/A in human induced pluripotent stem cell-derived neurons assessed as inhibition of intracellular SNAP-25 cleavage after 8 hrs by Western blot analysis. It counts as cell-based, Clostridium botulinum A str. Hall. A general note: In western blotting, separated proteins are transferred to a membrane and probed.

The target in series [3] is Botulinum neurotoxin type A (Clostridium botulinum (strain Hall / ATCC 3502 / NCTC 13319 / Type A)) (UniProt P0DPI1). The series is described as §2. It is filed as cell-based. The conditions noted are these: Clostridium botulinum A str. Hall.
Botulinum neurotoxin type A (Clostridium botulinum (strain Hall / ATCC 3502 / NCTC 13319 / Type A)), sequence (P0DPI1 2-448 limits assumed): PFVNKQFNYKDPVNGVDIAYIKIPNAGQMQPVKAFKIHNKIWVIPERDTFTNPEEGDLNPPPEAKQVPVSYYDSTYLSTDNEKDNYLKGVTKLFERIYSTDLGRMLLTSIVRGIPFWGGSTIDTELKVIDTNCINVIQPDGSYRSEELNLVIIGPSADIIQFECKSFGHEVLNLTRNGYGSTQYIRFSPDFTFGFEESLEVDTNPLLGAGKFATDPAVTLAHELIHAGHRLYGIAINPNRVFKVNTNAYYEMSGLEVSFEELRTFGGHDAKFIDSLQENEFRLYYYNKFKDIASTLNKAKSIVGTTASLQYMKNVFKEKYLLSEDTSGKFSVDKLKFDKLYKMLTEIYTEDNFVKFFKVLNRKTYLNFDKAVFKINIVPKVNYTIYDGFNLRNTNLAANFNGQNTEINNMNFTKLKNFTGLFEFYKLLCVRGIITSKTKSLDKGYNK
For series [4] the target is unchanged. As to the kind of experiment: Inhibition of Clostridium botulinum A Hall BoNT LC/A in human induced pluripotent stem cell-derived neurons assessed as inhibition of intracellular SNAP-25 cleavage after 8 hrs by Western blot analysis in presence of 0.01% Tween-80. It is filed as cell-based. The note with it: Clostridium botulinum A str. Hall.
Series [5] in a line: Half life in culture media at 10 to 100 uM by LC/MS analysis. The conditions noted are these: for t1/2: 100 µM. It counts as physicochemical. Summed up:
as §1

The target of series [6] is Botulinum neurotoxin type A (Clostridium botulinum (strain Hall / ATCC 3502 / NCTC 13319 / Type A)) (UniProt P0DPI1). Nature of the series: Inhibition of Clostridium botulinum A Hall BoNT LC/A in human induced pluripotent stem cell-derived neurons assessed as inhibition of intracellular SNAP-25 cleavage at 25 uM after 8 hrs by Western blot analysis relative to control. It counts as cell-based. The note with it: Clostridium botulinum A str. Hall.

Series [7] is described as follows: Cytotoxicity against human induced pluripotent stem cell-derived neurons assessed as SNAP-25 level at 25 uM after 8 hrs by Western blot analysis. The note with it: induced pluripotent stem cell-derived neuron.
The nature of series [8]: Cellular uptake in golgi apparatus of mouse Neuro2a cell assessed as release of AMC and 1-adamantylacetohydroxamic acid at 50 uM after 3 hrs by Alexa Fluor 488-conjugated wheat germ agglutinin/TOTO-3 staining-based laser scanning confocal microscopic analysis. It is filed as ADME.
Series [9] in a line: Prodrug conversion in mouse Neuro2a cells assessed as release of AMC and 1-adamantylacetohydroxamic acid at 50 uM after 3 hrs by Alexa Fluor 488-conjugated wheat germ agglutinin/TOTO-3 staining-based laser scanning confocal microscopic analysis. It counts as ADME, cell-based. The note with it: n2a.

The structures appear in SMILES notation. Calls of active or inactive are those of the source.

A word on the EC50: it is the midpoint of the concentration-response curve. Broadly, the inhibition is the percentage by which the read-out fell short of the control. A word on the half-life: it is the time needed for the level to fall by half in the phase considered. A low value points to rapid decline.

Botulinum neurotoxin type A, sequence (P0DPI1 2-448 limits assumed): as above

Take `CC(C)(C)NC(=O)ONC(=O)CC12CC3CC(CC(C3)C1)C2`: the t1/2 in series [1] is 72 h. Besides, the half-maximal effective concentration (EC50) entry in series [2] is listed as “ND(toxic)”.
With `O=C(CC12CC3CC(CC(C3)C1)C2)NOC(=O)NCc1ccccc1`, the t1/2 in [1] was found to be 17.6 h; in series [5], 14.6 h. In addition, the inhibition result was “Dose-dependent effect” in series [3] and 50% in series [6]. Further, the 50% effective concentration (EC50) in series [2] (read-out: EC50) is 20 µM. In addition, in series [4], the inhibition result was “Active”.
Take `O=C(CC12CC3CC(CC(C3)C1)C2)NOC(=O)NCc1ccc(F)cc1`: the t1/2 in series [1] and in series [5] was 11.5 h in each case. Also, the EC50 in series [2] (read-out: EC50) came out at 27 µM.
On to `O=C(CC12CC3CC(CC(C3)C1)C2)NOC(=O)Nc1ccccc1`, for which the t1/2 in [1] was determined as 1.1 h; in series [5] it was 0.76 h. Besides, the EC50 in series [2] (read-out: EC50) is more than 100 µM.
In the same order, the values of `O=C(CC12CC3CC(CC(C3)C1)C2)NOC(=O)Nc1ccc(F)cc1` are 0.9 h, 0.62 h and more than 100 µM.
As to `CCNC(=O)ONC(=O)CC12CC3CC(CC(C3)C1)C2`, the t1/2 came out at 27.6 h in series [1] and 15.1 h in series [5]. Also, the EC50 in series [2] (read-out: EC50) was more than 100 µM.
Regarding `CC1(C)ON=C(CC23CC4CC(CC(C4)C2)C3)O1`, the figures for the t1/2 in [1] and in [5] were 3.3 h and 10.2 h, respectively. For the same compound, the concentration giving a half-maximal response (EC50) in series [2] (read-out: EC50) is more than 100 µM.
As to `O=C(CC12CC3CC(CC(C3)C1)C2)N(O)C(=O)NCc1ccccc1`, the Activity result in [7] was “Toxic”.
For `CN(C)C(=O)ONC(=O)CC12CC3CC(CC(C3)C1)C2`, the t1/2 in series [1] amounted to 149 h; in [5] it was 61 h. In series [2] (read-out: EC50), the 50% effective concentration (EC50) is more than 100 µM.
In the case of `Cc1cc(=O)oc2cc(NC(=O)ONC(=O)CC34CC5CC(CC(C5)C3)C4)ccc12`, the inhibition result in series [3] is “Active”. The Drug uptake result in series [8] is on record as “Active”. Moreover, the Drug metabolism result in series [9] is recorded as “Active”. This compound gave a half-life at up to 100 µM in series [5] (culture media) of 4.5 h.
Regarding `O=C(CC12CC3CC(CC(C3)C1)C2)NOC(=O)N1CCOCC1`, the t1/2 in series [1] turned out to be 48 h; in [5] it was 33 h. The EC50 in [2] (read-out: EC50) is 37 µM.
On to `COCCN(CCOC)C(=O)ONC(=O)CC12CC3CC(CC(C3)C1)C2`, for which the t1/2 in series [1] turned out to be 164 h; in series [5], 48 h. The EC50 in series [2] (read-out: EC50) was more than 100 µM.
Take `COc1ccc(CNC(=O)ONC(=O)CC23CC4CC(CC(C4)C2)C3)cc1`: the t1/2 in series [1] came to 14 h; in series [5] it was 11.2 h. For the same compound, the EC50 in series [2] (read-out: EC50) is 42 µM.
In the same order, the values of `COc1ccc(NC(=O)ONC(=O)CC23CC4CC(CC(C4)C2)C3)cc1` are 1.1 h, 0.85 h and more than 100 µM.
Take `COc1cc(NC(=O)ONC(=O)CC23CC4CC(CC(C4)C2)C3)cc(OC)c1`: the t1/2 in series [1] was determined as 1.2 h; in series [5], 1.6 h. Moreover, the EC50 in series [2] (read-out: EC50) is more than 100 µM.
